# Assay results: ChEMBL document CHEMBL1122650, “Synthesis and central nervous system properties of 2-[(alkoxycarbonyl)amino]-4(5)-phenyl-2-imidazolines” (J Med Chem, 1984)
# Active and inactive are the calls of the source. The rule behind the calls is not given here.
# How the values were obtained:
# Mus musculus [1] = organism: Mus musculus; experiment: Compound was evaluated for maximal electroshock antagonism (MES) against mice; Inactive; format: functional, organism-based
# Outline: (§1)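 Male HLa (ICR) BR mice, groups of eight to ten, dosed ip (aqueous solution) 15 min before transcorneal electroshock (50 mA, 0.2 s). End point: abolition of tonic hind-limb extension; quantal ED50 by Litchfield-Wilcoxon.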
# Mus musculus [2] = organism: Mus musculus; experiment: Mouse behavior activity was determined; S-D=Stimulant-Depressant; format: functional, organism-based
# Outline: (§2)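 Male Simonsen (ICR) fBR mice, 18-24 g, groups of three, given 3, 10, 30, 100, 300 or 1000 mg/kg ip as aqueous solution and observed for behavioral profile; deaths followed up to 7 days.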
# [3] = Lethal dose in mouse, in groups of ten; format: toxicity, organism-based; conditions: in vivo
# Mus musculus [4] = organism: Mus musculus; experiment: Mouse behavior activity was determined;D= Depressant; format: functional, organism-based; outline: as §2
# Mus musculus [5] = organism: Mus musculus; experiment: Compound was evaluated for maximal electroshock antagonism (MES) against mice; format: functional; outline: as §1
# Mus musculus [6] = organism: Mus musculus; experiment: Righting ability was determined in mice […] rapid rolling (aroused); format: functional
# Outline: (§3)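 Male Simonsen (ICR) fBR mice, 18-24 g, groups of ten, dosed with aqueous compound. Righting ability checked before (unaroused) and after (aroused) rapid rolling in the hand; ED50 by Litchfield-Wilcoxon method.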
# Mus musculus [7] = organism: Mus musculus; experiment: Righting ability was determined in mice before rapid rolling (unaroused); format: functional; outline: as §3
# [8] = HPLC capacity factor (k'); format: ADME
# Mus musculus [9] = organism: Mus musculus; experiment: Evaluated for antagonism of reserpine induced hypothermia; format: functional
# Outline: (§4)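 Male HLa (ICR) BR mice, 18-24 g, in groups of eight; reserpine 5 mg/kg ip given 2 h before oral test compound as aqueous solution. Rectal temperature taken hourly; 1-4-h hypothermia assessed by analysis of variance.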
# Mus musculus [10] = experiment: Evaluated in vivo for reserpine hypothermia after oral administration in mouse. Minimum active dose was reported; Inactive; format: functional, organism-based; outline: as §4
# Mus musculus [11] = organism: Mus musculus; experiment: Mouse behavior activity was determined; Dwk=Depressant Weak; format: functional, organism-based; outline: as §2
# Mus musculus [12] = organism: Mus musculus; experiment: Evaluated for antagonism of reserpine induced hypothermia;I= Inactive; format: functional, organism-based; outline: as §4
# Mus musculus [13] = organism: Mus musculus; experiment: Inhibition of radioactive NE [3H]norepinephrine uptake into mouse heart; format: functional
# Outline: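 Mice dosed ip (aqueous solution) before iv [3H]NE; hearts removed 3 h after label, washed, weighed, dissolved in Protosol and counted as dpm per mg tissue. Dose-response from linear regression.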
# Mus musculus [14] = experiment: Reserpine hypothermia antagonism in mouse administered perorally with 5 mg/kg of reserpine 2 hour prior to test compound administration; format: functional; conditions: route oral
# Rattus norvegicus [15] = organism: Rattus norvegicus; experiment: Inhibition of the 5-HT [14C]5-HT uptake by rat brain slices In vitro; format: functional
# Outline: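 Rat cerebral cortex slices, 5 mg tissue per mL Krebs-Henseleit buffer, incubated at 37 °C with [3H]NE or [14C]5-HT; blanks at 4 °C, undosed controls. Stopped after 20 min by filtration; slice radioactivity counted; IC50 from linear regression of uptake inhibition.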
# Rattus norvegicus [16] = organism: Rattus norvegicus; experiment: Inhibition of the NE [3H]Norepinephrine uptake by rat brain slices In vitro; format: functional
smiles,measurement,setting,value
COC(=O)NC1=NCC(c2ccccc2)N1C (centres undefined),ED50,Mus musculus [1],inactive
same,Mouse behavior activity,Mus musculus [2],Stimulant-Depressant
same,LD50,[3],200 mg/kg
CN(C)CCC=C1c2ccccc2COc2ccccc21 [DOXEPIN],Mouse behavior activity,Mus musculus [4],Depressant
same,ED50,Mus musculus [5],16 mg/kg
same,Loss of righting reflex,Mus musculus [6],43 mg/kg
same,Loss of righting reflex,Mus musculus [7],40 mg/kg
same,LD50,[3],50 mg/kg
CCOC(=O)NC1=NC(c2ccc(F)cc2)CN1C (centres undefined),Log k',[8],0.48
same,ED50,Mus musculus [5],100 mg/kg
same,Mouse behavior activity,Mus musculus [2],Stimulant-Depressant
same,HYPO,Mus musculus [9],<0.5 mg/kg
same,LD50,[3],200 mg/kg
COC(=O)NC1=NC(c2c(Cl)cccc2Cl)CN1C (centres undefined),HYPO,Mus musculus [9],<0.5 mg/kg
COC(=O)NC1=NC(c2ccc(C(F)(F)F)cc2)CN1 (centres undefined),Log k',[8],0.56
same,ED50,Mus musculus [10],inactive
same,Mouse behavior activity,Mus musculus [11],Depressant - weak
same,ED50,Mus musculus [1],inactive
same,HYPO,Mus musculus [9],>20 mg/kg
same,LD50,[3],700 mg/kg
CC(C)COC(=O)NC1=NC(c2ccccc2)CN1C (centres undefined),Log k',[8],1.15
same,Mouse behavior activity,Mus musculus [4],Depressant
same,ED50,Mus musculus [5],70 mg/kg
same,Loss of righting reflex,Mus musculus [6],76 mg/kg
same,Loss of righting reflex,Mus musculus [7],41 mg/kg
same,HYPO,Mus musculus [9],>20 mg/kg
same,LD50,[3],247 mg/kg
COC(=O)NC1=NCC2(CCc3ccccc32)N1C (centres undefined),Log k',[8],0.48
same,ED50,Mus musculus [10],inactive
same,Mouse behavior activity,Mus musculus [11],Depressant Weak
same,ED50,Mus musculus [1],inactive
same,LD50,[3],300 mg/kg
CCOC(=O)NC1=NC(c2cccc(C)c2C)CN1C (centres undefined),Log k',[8],1.02
same,HYPO,Mus musculus [12],inactive
same,Mouse behavior activity,Mus musculus [4],Depressant
same,ED50,Mus musculus [5],70 mg/kg
same,Loss of righting reflex,Mus musculus [6],66 mg/kg
same,Loss of righting reflex,Mus musculus [7],41 mg/kg
same,LD50,[3],300 mg/kg
COC(=O)NC1=NC(c2cc(Cl)cc(Cl)c2)CN1C (centres undefined),ED50,Mus musculus [5],44 mg/kg
COC(=O)NC1=NC(c2cccc(Cl)c2)CN1C (centres undefined),Log k',[8],0.53
same,Mouse behavior activity,Mus musculus [4],Depressant
same,ED50,Mus musculus [5],100 mg/kg
same,Loss of righting reflex,Mus musculus [7],200 mg/kg
same,LD50,[3],300 mg/kg
COC(=O)NC1=NC(c2ccccc2F)CN1C (centres undefined),Log k',[8],0.14
same,ED50,Mus musculus [10],inactive
same,Mouse behavior activity,Mus musculus [11],Depressant Weak
same,ED50,Mus musculus [5],74 mg/kg
same,LD50,[3],254 mg/kg
CC(C)OC(=O)NC1=NC(c2cccc(Cl)c2)CN1 (centres undefined),Log k',[8],0.95
same,ED50,Mus musculus [5],79 mg/kg
COC(=O)NC1=NC(c2cccc(C)c2)CN1C (centres undefined),Log k',[8],0.49
same,Mouse behavior activity,Mus musculus [4],Depressant
same,ED50,Mus musculus [5],89 mg/kg
same,Loss of righting reflex,Mus musculus [6],149 mg/kg
same,Loss of righting reflex,Mus musculus [7],90 mg/kg
same,LD50,[3],475 mg/kg
COC(=O)NC1=NC(c2ccccc2Br)CN1 (centres undefined),Log k',[8],0.47
same,ED50,Mus musculus [5],62 mg/kg
COC(=O)NC1=NC(c2c(Cl)cccc2Cl)CN1 (centres undefined),Log k',[8],0.3
same,ED50,Mus musculus [13],14.2 mg/kg
same,Mouse behavior activity,Mus musculus [11],Depressant
same,ED50,Mus musculus [1],inactive
same,Reserpine hypothermia,Mus musculus [14],0.15 mg/kg
same,IC50,Rattus norvegicus [15],> 100 µM
same,IC50,Rattus norvegicus [16],> 100 µM
same,HYPO,Mus musculus [9],<0.5 mg/kg
same,LD50,[3],300 mg/kg
CCOC(=O)NC1=NC(c2cc(C)ccc2C)CN1 (centres undefined),Log k',[8],0.88
same,ED50,Mus musculus [1],inactive
CCCOC(=O)NC1=NC(c2ccccc2F)CN1C (centres undefined),Log k',[8],0.87
same,ED50,Mus musculus [5],23 mg/kg
COC(=O)NC1=NC2c3ccccc3CC2N1 (centres undefined),Log k',[8],-1.14
same,HYPO,Mus musculus [12],inactive
same,Mouse behavior activity,Mus musculus [11],Depressant Weak
same,ED50,Mus musculus [5],44 mg/kg
same,LD50,[3],700 mg/kg
CCN1CC(c2ccccc2)N=C1NC(=O)OC (centres undefined),Log k',[8],0.39
same,Mouse behavior activity,Mus musculus [4],Depressant
same,ED50,Mus musculus [5],66 mg/kg
same,Loss of righting reflex,Mus musculus [7],84 mg/kg
same,LD50,[3],117 mg/kg
COC(=O)NC1=NC(Cc2ccccc2)CN1 (centres undefined),Log k',[8],0.12
COC(=O)NC1=NC(c2ccccc2C)CN1C (centres undefined),Log k',[8],0.37
same,Mouse behavior activity,Mus musculus [4],Depressant
same,ED50,Mus musculus [5],68 mg/kg
same,LD50,[3],200 mg/kg
COC(=O)NC1=NCC(c2c(Cl)cccc2Cl)N1C (centres undefined),Log k',[8],0.54
same,ED50,Mus musculus [5],22 mg/kg
NC1=NC(c2ccccc2)CN1 (centres undefined),Log k',[8],-3.74
same,ED50,Mus musculus [13],0.3 mg/kg
same,ED50,Mus musculus [1],inactive
same,Reserpine hypothermia,Mus musculus [14],< 10 mg/kg
same,IC50,Rattus norvegicus [15],31 µM
same,IC50,Rattus norvegicus [16],0.1 µM
same,Mouse behavior activity,Mus musculus [2],Stimulant-Depressant
same,LD50,[3],300 mg/kg
COC(=O)NC1=NC(C)(c2ccccc2)CN1 (centres undefined),ED50,Mus musculus [1],inactive
